In the library only some 2.1% were active in any assay of this set; here they are far more common.
SMARCA2 activ = SMARCA2 function activation, primary screen; MG213 cells, MMTV-luciferase reporter, dexamethasone, overnight; activation, % at 9.1 µM; 370,000 tested, 1% active; AID 652017; in the data active = activation above about 7.8%
MC4R antagonist = human MC4R antagonism in cAMP assay. inhibition, % at 6.5 µM. P32245. MC4R-expressing cells, MTII-stimulated cAMP, LANCE TR-FRET. 360,000 tested, 0.48% active;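 active = inhibition above its plate's cutoff, the mean of tested wells on that plate plus 3 SD, cut at about 29% in these data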
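Material: U2OS-MC4R stable cell line | Reagent: Melanotan II challenge after compound preincubation | Doses: One concentration, 6.5 µM nominal | Incubation: 30-min compound preincubation, 1-h Melanotan II challenge, 1-h detection, room temperature | Signal: TR-FRET cAMP assay | Replicates: One well per compound, no replicates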
MC4R barr agon = human MC4R agonism via beta-arrestin. P32245. activation, % at 8.9 µM. U2OS MC4R beta-arrestin complementation, luminescence; percent of melanotan II response, DMSO zero. AID 540308. 360,000 tested, 0.98% active;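 active = activation above a per-plate cutoff, the mean activation of sample wells on that plate plus 3 SD, cut at about 8% in these data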
CFTR F508del cor = CFTR F508del correction in bronchial cells; CFBE cells, YFP halide quenching; stimulated with forskolin plus potentiator P3; % fluorescence drop versus neutral controls; activity (quench increase), % at 7.58 µM; 350,000 tested, 0.36% active; AID 720511;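 active = mean added fluorescence quench of at least 8% versus neutral control, with both replicates also reaching 8%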;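 note: cells transiently co-express mutant CFTR-F508del with the halide-sensitive YFP; corrector assay measuring rescue of mutant channel to the surface after 24 h compound exposure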
MC4R barr ag = human MC4R beta-arrestin agonism confirmation | 2,400 tested, 31% active | activation, % at 8.9 µM | AID 602192 | U2OS MC4R beta-arrestin recruitment, luminescence; scaled DMSO 0%, Melanotan II 100% | shares compounds with MC4R barr agon;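 active = mean activation across replicates above the hit cutoff set in the earlier primary screen, cut at about 8% in these data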
MOR DOR agonist = OPRM1-OPRD1 heterodimer agonism counter-screen | shares compounds with MC4R barr agon | U2OS PathHunter beta-arrestin, beta-gal luminescence; percent of deltorphin B response, DMSO zero | activation, % at 9.2 µM | 2,400 tested, 5.8% active;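 active = mean activation across replicates exceeds the hit threshold derived in the earlier primary screen, cut at about 18% in these data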
Target sequence (P35372 whole entry, looked up): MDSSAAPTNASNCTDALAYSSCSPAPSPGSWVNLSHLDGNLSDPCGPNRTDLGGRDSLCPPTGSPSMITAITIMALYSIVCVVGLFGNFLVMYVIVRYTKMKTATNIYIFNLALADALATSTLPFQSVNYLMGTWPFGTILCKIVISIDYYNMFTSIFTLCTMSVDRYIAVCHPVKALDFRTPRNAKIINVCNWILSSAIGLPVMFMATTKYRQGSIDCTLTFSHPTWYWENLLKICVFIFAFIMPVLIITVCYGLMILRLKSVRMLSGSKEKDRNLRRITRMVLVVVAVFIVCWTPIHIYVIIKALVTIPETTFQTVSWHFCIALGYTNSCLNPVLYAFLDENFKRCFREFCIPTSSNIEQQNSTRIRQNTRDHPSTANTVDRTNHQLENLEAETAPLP
Target sequence (P41143 whole entry, looked up): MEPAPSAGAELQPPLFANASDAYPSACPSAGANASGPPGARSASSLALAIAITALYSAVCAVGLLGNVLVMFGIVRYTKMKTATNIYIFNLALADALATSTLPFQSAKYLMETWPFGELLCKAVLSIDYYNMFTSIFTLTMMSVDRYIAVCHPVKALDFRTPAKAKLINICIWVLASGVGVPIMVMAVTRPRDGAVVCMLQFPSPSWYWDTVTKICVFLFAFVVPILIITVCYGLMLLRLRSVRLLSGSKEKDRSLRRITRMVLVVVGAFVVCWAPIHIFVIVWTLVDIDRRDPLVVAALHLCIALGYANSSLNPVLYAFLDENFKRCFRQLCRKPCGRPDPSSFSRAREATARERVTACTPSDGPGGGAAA
A number is an active result; n = inactive; x = no result shown.

SMILES | SMARCA2 activ | MC4R antagonist | MC4R barr agon | CFTR F508del cor | MC4R barr ag | MOR DOR agonist
COc1cc(C(=O)Nc2nc(-c3cc(C)ccc3C)c(C)s2)ccc1OCC(=O)Nc1ccc(F)cc1 | n | n | n | x | x | x
CC(C)NC(=O)N(C)C[C@H]1OCc2ccccc2-c2ccccc2C(=O)N([C@@H](C)CO)C[C@@H]1C | x | x | x | n | x | x
COc1ccc(N2CC(O)=C(c3nc(-c4ccccc4)cs3)C2=N)cc1 | n | n | 19 | n | n | n
NC1=NC(=O)/C(=C/c2ccccc2OS(=O)(=O)c2ccccc2)S1 | n | n | n | x | x | x
Cc1cc(C)c2sc(N(CCCN(C)C)C(=O)COc3ccc(Cl)cc3)nc2c1 | n | n | 11.4 | n | 25.1 | n
COc1cc(C(=O)NC(=S)Nc2ccc(NC(=O)c3ccco3)cc2)cc(OC)c1OC | n | n | 10.6 | x | n | n
Cc1sc2ncnc(N3CCC(C(=O)Nc4ccc(C#N)cc4)CC3)c2c1C | n | n | 11.5 | n | n | n
O=C(O)CSCC(=O)N1CCN(c2ccnc3cc(Cl)ccc23)CC1 | x | n | n | x | x | x
CCOc1ccc(OCCSc2nc3ccccc3c(=O)[nH]2)cc1 | n | n | 9.6 | x | n | n
O=S(=O)(N(Cc1ccccc1)[C@H](CO)Cc1ccccc1)N(Cc1ccccc1)[C@H](CO)Cc1ccccc1 | n | n | 28.1 | n | n | n
Clc1ccc(CNCc2cccs2)c(Cl)c1 | n | n | 11.1 | x | n | n
CN1CCN(C(=O)C[C@H]2CC[C@H]3[C@H](COc4ccc(NC(=O)C5CCCCC5)cc4C(=O)N3C)O2)CC1 | x | x | x | n | x | x
O=C(Nc1ccc(Br)cc1F)c1ccncc1 | n | n | n | x | x | x
COc1ccc(C(=O)c2coc3c2C(=O)C(=O)c2ccccc2-3)cc1 | n | n | 16.9 | n | n | n
O=C(OCC1CC(c2ccccc2)=NO1)c1ccc(Br)cc1 (configuration not stated) | n | n | n | n | x | x
Cc1ccc(OCCC(=O)NNC(=O)c2ccncc2)cc1 | n | n | n | n | x | x
Cc1ccc(NC(=S)NC(=O)c2ccc(-c3ccc(Cl)cc3)o2)c(O)c1 | n | n | 16.4 | x | 20.9 | n
COc1ccc(-c2cnc3c(NC(C)=O)cc(-c4ccsc4)cn23)cc1OC | x | n | 11.3 | x | 14.6 | n
O=C(OC(C(=O)NC1CCCCC1)c1ccc(C(F)(F)F)cc1)c1ccco1 (configuration not stated) | n | n | 11.2 | n | n | n
COc1cc(-c2cc(NC(C)=O)c3ncc(-c4cc(OC)c(OC)c(OC)c4)n3c2)cc(OC)c1OC | n | n | 9.6 | n | 9.3 | n
Cc1cc(N)n(-c2ccccc2)n1 | n | n | n | x | x | x
COc1cccc(-c2ccc([C@@H]3[C@@H](CO)N4C(=O)CN(C(=O)C5CC5)C[C@H]34)cc2)c1 | x | x | x | n | x | x
Cn1c(=O)c(C(=O)CSc2ccccc2)c(N)n(Cc2ccccc2)c1=O | n | n | 29.5 | n | n | n
O=C(CNC(=S)NC(=O)c1ccc(Cl)cc1)c1ccccc1 | n | n | 11.8 | n | n | n
Cc1cc(C)cc(OCc2nnc(SCC(=O)N3CCN(c4ccccc4)CC3)o2)c1 | n | n | 10.0 | x | n | n
SMILES | SMARCA2 activ | MC4R antagonist | MC4R barr agon | CFTR F508del cor | MC4R barr ag | MOR DOR agonist
NC(c1ccccc1)c1csc(NC(=O)Nc2cccc(Cl)c2)n1 (configuration not stated) | n | n | 11.7 | n | 13.1 | n
CC1CCCCC1NC(=O)NC(=O)COC(=O)c1ccc(OC(F)F)cc1 (configuration not stated) | n | n | 10.2 | n | n | n
C[C@H](CO)N1C[C@H](C)[C@@H](CN(C)C(=O)c2cccc(F)c2)Oc2ncc(C3=CCCCC3)cc2C1=O | x | x | x | n | x | x
CCOc1ccc(/C=N/Nc2ccccn2)cc1OC | n | n | n | n | x | x
CCCCC(CC)Cn1c(N)c(C#N)c2nc3ccccc3nc21 (configuration not stated) | n | n | 17 | n | 19 | n
Cc1ccccc1NC(=O)COC(=O)c1ccc2c(c1)OCCO2 | n | n | n | n | x | x
Cc1ccc(-c2cc3onc(-c4ccccc4)c3c(=O)n2C)cc1 | n | n | n | n | x | x
